Shown are actives, neighbours in structure and some others; about 2.4% of the full set was active somewhere.
aDG glyco up: increases alpha dystroglycan glycosylation. Pro5-aDG cells, alpha-DG glycosylation AlphaScreen (IIH6); 0% Pro5, 100% B10-LARGE cell signal. activation, % at 10 µM. 360,000 tested, 0.22% active. AID 624168;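 active = activation of at least 8% versus controls, or a plate z-score of at least 8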;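 also: Pro5 are CHO cells carrying HIG-tagged alpha-DG that lacks glycosylation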
697 NFkB inh: lowers PMA/ionomycin-induced NF-kB signal in 697 B cells | 697 B-cell NF-kB luciferase reporter, 16 h | inhibition, % at 4 µM | 330,000 tested, 0.33% active; in the data active = inhibition above about 35%
NR2E3 ag-1: agonists of human nuclear receptor NR2E3; AID 2300; GST-NR2E3/biotin-RetCOR TR-FRET, 1536-well; 320,000 tested, 0.12% active; Q9Y5X4; inhibition of corepressor binding, % at 4.78 µM;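 active = percent inhibition above the cutoff of mean plus 3 SD of all tested compounds, set per screening campaign, cut at about 20% in these data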;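 also: 0% = DMSO wells and 100% = biotin wells as full block of FRET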
Target sequence (Q9Y5X4 whole entry, looked up): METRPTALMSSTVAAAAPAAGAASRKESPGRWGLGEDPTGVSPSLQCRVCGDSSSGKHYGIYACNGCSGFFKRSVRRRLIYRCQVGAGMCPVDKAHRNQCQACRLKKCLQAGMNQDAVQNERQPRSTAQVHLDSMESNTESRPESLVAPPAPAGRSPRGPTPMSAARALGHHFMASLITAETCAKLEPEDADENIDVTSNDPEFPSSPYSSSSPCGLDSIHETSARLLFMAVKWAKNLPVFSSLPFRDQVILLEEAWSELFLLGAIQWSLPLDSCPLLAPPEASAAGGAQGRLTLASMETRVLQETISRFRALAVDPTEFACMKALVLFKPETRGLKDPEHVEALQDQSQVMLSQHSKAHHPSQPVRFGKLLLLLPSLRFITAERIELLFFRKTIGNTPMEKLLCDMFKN
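System: GST-tagged NR2E3 plus biotinylated RetCOR corepressor; Amount: 1.35 nM GST-tagged NR2E3 final; Dosing: single nominal compound dose of 4.8 µM; Schedule: 5 h incubation at 4 °C; Technique: TR-FRET with europium anti-GST and streptavidin-D2, 340 nm excitation; Controls: biotin wells as high control, 0.6% DMSO wells as low control.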
NR2E3 ag-2: agonists of human NR2E3 nuclear receptor; CHO-S Gal4-NCOR/VP16-NR2E3 two-hybrid, luciferase; inhibition of corepressor binding, % at 3.98 µM; 360,000 tested, 0.35% active; AID 602229;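 active = inhibition above the mean of all tested compounds plus 3 SD, cut at about 70% in these data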;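 also: 0% = DMSO with NR2E3 transfected cells and 100% = cells lacking NR2E3 construct; higher means lower luciferase signal from less NR2E3 corepressor binding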
Jurkat NFkB inh: lowers PMA/ionomycin-induced NF-kB signal in Jurkat cells | AID 435003 | PMA/ionomycin-induced NF-kB luciferase reporter, luminescence | 330,000 tested, 0.53% active | inhibition, % at 4 µM; in the data active = inhibition above about 50%
MPTP block: blocks calcium-induced mitochondrial swelling. isolated mouse mitochondria, Ca2+ swelling absorbance, 30 min. inhibition, % at 10 µM. 360,000 tested, 1.4% active;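 active = inhibition of 50% or more, scaled per plate between neutral and stimulator controls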;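 also: 0% = DMSO wells given calcium and 100% = 1 mM EGTA wells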
Jurkat NFkB conf: inhibitors of the PMA/ionomycin-induced NF-kB reporter in Jurkat cells, retest; 2,700 tested, 27% active; inhibition, % at 4 µM; shares compounds with Jurkat NFkB inh; Jurkat NF-kB luciferase, 16 h; AID 435020;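 active = inhibition reaching about 45% at 4 µM in either replicate, limit read from the data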;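 also: plate controls were PMA/ionomycin stimulated DMSO wells for no effect and unstimulated DMSO wells for full effect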
697 NFkB conf: inhibitors of the PMA/ionomycin-induced NF-kB reporter in 697 B cells, retest. shares compounds with 697 NFkB inh. 697 B-cell NF-kB luciferase, 16 h. inhibition, % at 4 µM. 2,000 tested, 35% active. AID 449746; in the data active = inhibition mostly above about 28%, no sharp cut-off; inactive = mostly below about 22%
* hit, by the source's call.

Screening CCOC(=O)c1c(C)[nH]c(C(=O)OCc2ccccc2F)c1C returned aDG glyco up 0.4, 697 NFkB inh -196.0, NR2E3 ag-1 3.5, NR2E3 ag-2 -188.2, Jurkat NFkB inh -166.1, MPTP block 0.6 and Jurkat NFkB conf -115.0.
For Cc1cc(C(=O)COC(=O)c2cccn2C)c(C)n1Cc1ccco1 the results were aDG glyco up 1.6, 697 NFkB inh -304.8, NR2E3 ag-1 5.6, NR2E3 ag-2 -66.4, Jurkat NFkB inh -132.8, MPTP block -0.4 and 697 NFkB conf -240.1.
For O=C(Nc1ccc2c(c1)Cc1ccccc1-2)c1ccccc1F the results were aDG glyco up 0.0, 697 NFkB inh -323.5, NR2E3 ag-1 -3.7, NR2E3 ag-2 -157.3, Jurkat NFkB inh -160.8, MPTP block 3.0, Jurkat NFkB conf -138.6 and 697 NFkB conf -202.2.
For COc1ccc2nc(NC(=O)Nc3ccccc3OC)sc2c1 the results were aDG glyco up -0.1, 697 NFkB inh -295.6, NR2E3 ag-1 1.9, NR2E3 ag-2 -116.0, Jurkat NFkB inh -78.0, MPTP block 0.7 and 697 NFkB conf -365.5.
`O=C(Nc1ncc(Cc2ccc(SC(F)F)cc2)s1)c1ccc(OC(F)F)cc1` gave aDG glyco up 0.1, 697 NFkB inh -494.7, NR2E3 ag-1 -0.1, NR2E3 ag-2 10.2, Jurkat NFkB inh 75.9*, MPTP block 28.3, Jurkat NFkB conf 57.7* and 697 NFkB conf -274.2.
For Cc1cc(/C=C(\C#N)C(=O)Nc2ccccc2F)c(C)[nH]1 the results were aDG glyco up 0.0, 697 NFkB inh -128.2, NR2E3 ag-1 -0.5, NR2E3 ag-2 -103.5, Jurkat NFkB inh -190.8, MPTP block -4.5 and Jurkat NFkB conf -5.0.
Cn1c(=O)c2c(nc(NCc3ccco3)n2CCc2ccccc2)n(C)c1=O was read as aDG glyco up 0.2, 697 NFkB inh -56.6, NR2E3 ag-1 0.3, NR2E3 ag-2 25.8, Jurkat NFkB inh 0.6 and MPTP block 15.8.
COc1ccc(-c2nnc(SCC(=O)/C(C#N)=C(\C)N)o2)cc1 was read as aDG glyco up 0.0, 697 NFkB inh -188.6, NR2E3 ag-1 -2.8, NR2E3 ag-2 -122.0, Jurkat NFkB inh -162.0, MPTP block -0.5 and Jurkat NFkB conf -97.6.
`Cc1ccc(NC(=O)C(=O)c2c[nH]c3ccccc23)cc1` gave aDG glyco up -0.2, 697 NFkB inh -330.3, NR2E3 ag-2 -179.6, Jurkat NFkB inh -215.0, MPTP block 1.1, Jurkat NFkB conf -124.2 and 697 NFkB conf -313.2.
Screening COc1ccc(-c2c[n+]3c(n2-c2ccc(C)cc2)CCCCC3)cc1 returned aDG glyco up 0.0, 697 NFkB inh 51.0*, NR2E3 ag-1 1.8, NR2E3 ag-2 6.5, Jurkat NFkB inh 79.3*, MPTP block 5.3, Jurkat NFkB conf 60.9* and 697 NFkB conf 65.2*.
`Cc1cccc(C)c1-n1nnnc1C(c1ccnc2ccccc12)N1CCN(C/C=C/c2ccccc2)CC1` (stereo not given) gave aDG glyco up -0.1, NR2E3 ag-2 -7.8 and MPTP block 1.4.
Screening Cc1ccc(/C=C/c2nc3ccccc3c(=O)[nH]2)cc1 returned aDG glyco up -0.2, 697 NFkB inh -253.6, NR2E3 ag-1 5.9, NR2E3 ag-2 -148.6, Jurkat NFkB inh -73.5, MPTP block 3.5 and 697 NFkB conf -254.8.
For CC1(C)CC(N2CCCC2)=CC(=[N+]2CCCCCC2)C1 the results were aDG glyco up 0.3, 697 NFkB inh 71.1*, NR2E3 ag-1 3.8, NR2E3 ag-2 0.3, Jurkat NFkB inh 57.0*, MPTP block 1.5, Jurkat NFkB conf 63.2* and 697 NFkB conf 50.6*.
Screening CC(=O)c1ccc(N=Nc2ccc(C)cc2)cc1 returned aDG glyco up 0.3, 697 NFkB inh -258.9, NR2E3 ag-2 -100.3, Jurkat NFkB inh -76.2, MPTP block -1.4 and 697 NFkB conf -359.8.
N#Cc1c(NC(=O)CSc2ncn[nH]2)sc2c1CCCCC2 was read as aDG glyco up -0.1, 697 NFkB inh 70.5*, NR2E3 ag-1 2.2, NR2E3 ag-2 46.3, Jurkat NFkB inh 63.4*, MPTP block 5.7, Jurkat NFkB conf 64.9* and 697 NFkB conf 59.2*.
CCC(C)(C)c1ccc(OCCCC[n+]2ccc(C)cc2)c(C(C)(C)CC)c1 was read as 697 NFkB inh 81.3*, NR2E3 ag-1 1.4, Jurkat NFkB inh 53.8*, Jurkat NFkB conf 55.1* and 697 NFkB conf 44.4*.
COc1ccc(/C=C/c2cc(-c3ccc(C)cc3)o[n+]2C)cc1 was read as aDG glyco up 0.8, 697 NFkB inh 92.8*, NR2E3 ag-1 -3.5, NR2E3 ag-2 1.0, Jurkat NFkB inh 60.7*, MPTP block 11.4, Jurkat NFkB conf 51.5* and 697 NFkB conf 41.2*.
`O=C(c1ccccc1)n1c(=S)nc2ccccn21` gave aDG glyco up -0.1, 697 NFkB inh -318.5, NR2E3 ag-1 -0.5, NR2E3 ag-2 -160.2, Jurkat NFkB inh -157.1, MPTP block -6.3, Jurkat NFkB conf -60.7 and 697 NFkB conf -274.5.
`O=C(Nc1nc2cc3c(cc2s1)OCCO3)c1cccs1` gave aDG glyco up 0.8, 697 NFkB inh -474.5, NR2E3 ag-1 3.6, NR2E3 ag-2 -153.7, Jurkat NFkB inh -183.4, MPTP block 0.4, Jurkat NFkB conf -80.2 and 697 NFkB conf -428.5.
`COc1cc2c(c(OC)c1OC)-c1ccc(OC)c(=O)cc1[C@@H](NC(C)=O)CC2` gave aDG glyco up -0.1, 697 NFkB inh -252.6, NR2E3 ag-1 4.2, NR2E3 ag-2 32.3, Jurkat NFkB inh 71.0*, MPTP block 0.0, Jurkat NFkB conf 68.9* and 697 NFkB conf -172.2.
`CCCCCCn1ccc(=N)cc1` gave aDG glyco up 0.3, 697 NFkB inh 72.3*, NR2E3 ag-1 2.5, NR2E3 ag-2 -5.9, Jurkat NFkB inh 62.7*, MPTP block -1.8, Jurkat NFkB conf 56.2* and 697 NFkB conf 73.5*.
Screening c1cc(-c2cc3cc(N4CCOCC4)ccc3o2)cs1 returned aDG glyco up 0.3, 697 NFkB inh -288.5, NR2E3 ag-1 3.0, NR2E3 ag-2 -94.2, Jurkat NFkB inh -157.5, MPTP block 0.4, Jurkat NFkB conf -83.8 and 697 NFkB conf -240.5.
For CCCCN1C[C@H](C)[C@@H](CC(=O)Nc2ccccc2)C1=O the results were aDG glyco up 0.1, NR2E3 ag-2 -3.5 and MPTP block -0.3.
Screening O=C(Nc1ccc(-c2noc(CCc3ccccc3)n2)cc1)c1ccco1 returned aDG glyco up 1.3, 697 NFkB inh -296.2, NR2E3 ag-1 -2.6, NR2E3 ag-2 -122.0, Jurkat NFkB inh -187.2, MPTP block -0.2, Jurkat NFkB conf -83.8 and 697 NFkB conf -183.6.

Compound activity (PubChem BioAssay)
